Laboratory results taken from ChEMBL document CHEMBL5058577, “EUbOPEN Chemogenomics Library 2 (Multiplex)” (2022).

System: HEK-293T
Experiment: Multiplex assay against HEK293T
Format: toxicity, cell-based
Conditions: human
Procedure, shortened: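 At seeding, live cells were stained with Hoechst33342, BioTracker Green Microtubule Cytoskeleton Dye, MitoTracker Red and Annexin V Alexa Fluor 680. After compound addition they were imaged on a CQ1 microscope at 37°C and 5% CO2, and CellPathfinder machine-learning gating sorted them into Hoechst high-intensity objects or normal cells, with normal cells further split into healthy, pyknosed or fragmented nuclei and pyknosed cells into mitotic or apoptotic. Tubulin, mitochondrial-mass and membrane-permeability phenotypes are given as per cents of cells with healthy nuclei.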

[1] = 12 h, 1 µM, compound concentration 1 uM, replicate 1
[2] = 12 h, 1 µM, compound concentration 1 uM, replicate 2
[3] = 12 h, 10 µM, compound concentration 10 uM, replicate 1
[4] = 12 h, 10 µM, compound concentration 10 uM, replicate 2
[5] = 24 h, 1 µM, compound concentration 1 uM, replicate 1
[6] = 24 h, 1 µM, compound concentration 1 uM, replicate 2
[7] = 24 h, 10 µM, compound concentration 10 uM, replicate 1
[8] = 24 h, 10 µM, compound concentration 10 uM, replicate 2
[9] = 48 h, 1 µM, compound concentration 1 uM, replicate 1
[10] = 48 h, 1 µM, compound concentration 1 uM, replicate 2
[11] = 48 h, 10 µM, compound concentration 10 uM, replicate 1
[12] = 48 h, 10 µM, compound concentration 10 uM, replicate 2

OCCCNc1cc(-c2ccnc(Nc3cccc(Cl)c3)n2)ccn1
Population Apoptotic (%) [1]: 66%
Population Fragmented Nuclei (%) [1]: 9%
Population Healthy Nuclei (%) [1]: 66%
Population Hoechst High Intensity Objects (%) [1]: 14%
Population Membrane Permeable-Phenotype (%) [1]: 0%
Population Mitochondria Different-Phenotype (%) [1]: 82%
Population Mitotic Cells (%) [1]: 33%
Population Normal (%) [1]: 85%
Population Pyknosed Nuclei (%) [1]: 24%
Population Tubulin-Different-Phenotype (%) [1]: 75%
Total Cell Count [1]: 204
Population Apoptotic (%) [2]: 65%
Population Fragmented Nuclei (%) [2]: 8%
Population Healthy Nuclei (%) [2]: 74%
Population Hoechst High Intensity Objects (%) [2]: 11%
Population Mitochondria Different-Phenotype (%) [2]: 88%
Population Mitotic Cells (%) [2]: 34%
Population Normal (%) [2]: 88%
Population Pyknosed Nuclei (%) [2]: 16%
Population Tubulin-Different-Phenotype (%) [2]: 57%
Total Cell Count [2]: 173
Population Apoptotic (%) [3]: 78%
Population Fragmented Nuclei (%) [3]: 14%
Population Healthy Nuclei (%) [3]: 55%
Population Hoechst High Intensity Objects (%) [3]: 30%
Population Membrane Permeable-Phenotype (%) [3]: 1%
Population Mitochondria Different-Phenotype (%) [3]: 83%
Population Mitotic Cells (%) [3]: 21%
Population Normal (%) [3]: 69%
Population Pyknosed Nuclei (%) [3]: 30%
Population Tubulin-Different-Phenotype (%) [3]: 80%
Total Cell Count [3]: 249
Population Apoptotic (%) [4]: 75%
Population Healthy Nuclei (%) [4]: 67%
Population Hoechst High Intensity Objects (%) [4]: 41%
Population Membrane Permeable-Phenotype (%) [4]: 10%
Population Mitochondria Different-Phenotype (%) [4]: 85%
Population Mitotic Cells (%) [4]: 25%
Population Normal (%) [4]: 58%
Population Pyknosed Nuclei (%) [4]: 18%
Population Tubulin-Different-Phenotype (%) [4]: 72%
Total Cell Count [4]: 224
Population Apoptotic (%) [5]: 91%
Population Fragmented Nuclei (%) [5]: 10%
Population Healthy Nuclei (%) [5]: 66%
Population Hoechst High Intensity Objects (%) [5]: 14%
Population Membrane Permeable-Phenotype (%) [5]: 0%
Population Mitochondria Different-Phenotype (%) [5]: 80%
Population Mitotic Cells (%) [5]: 8%
Population Normal (%) [5]: 85%
Population Pyknosed Nuclei (%) [5]: 22%
Population Tubulin-Different-Phenotype (%) [5]: 61%
Total Cell Count [5]: 228
Population Apoptotic (%) [6]: 77%
Population Fragmented Nuclei (%) [6]: 13%
Population Healthy Nuclei (%) [6]: 76%
Population Hoechst High Intensity Objects (%) [6]: 15%
Population Mitochondria Different-Phenotype (%) [6]: 86%
Population Mitotic Cells (%) [6]: 22%
Population Normal (%) [6]: 84%
Population Pyknosed Nuclei (%) [6]: 10%
Total Cell Count [6]: 202
Population Apoptotic (%) [7]: 71%
Population Fragmented Nuclei (%) [7]: 16%
Population Healthy Nuclei (%) [7]: 44%
Population Hoechst High Intensity Objects (%) [7]: 41%
Population Membrane Permeable-Phenotype (%) [7]: 0%
Population Mitochondria Different-Phenotype (%) [7]: 85%
Population Mitotic Cells (%) [7]: 28%
Population Normal (%) [7]: 58%
Population Pyknosed Nuclei (%) [7]: 38%
Population Tubulin-Different-Phenotype (%) [7]: 88%
Total Cell Count [7]: 237
Population Apoptotic (%) [8]: 78%
Population Fragmented Nuclei (%) [8]: 15%
Population Healthy Nuclei (%) [8]: 54%
Population Hoechst High Intensity Objects (%) [8]: 45%
Population Membrane Permeable-Phenotype (%) [8]: 3%
Population Mitochondria Different-Phenotype (%) [8]: 91%
Population Mitotic Cells (%) [8]: 21%
Population Normal (%) [8]: 54%
Population Pyknosed Nuclei (%) [8]: 29%
Population Tubulin-Different-Phenotype (%) [8]: 82%
Total Cell Count [8]: 207
Population Apoptotic (%) [9]: 82%
Population Fragmented Nuclei (%) [9]: 12%
Population Healthy Nuclei (%) [9]: 51%
Population Hoechst High Intensity Objects (%) [9]: 18%
Population Membrane Permeable-Phenotype (%) [9]: 1%
Population Mitochondria Different-Phenotype (%) [9]: 88%
Population Mitotic Cells (%) [9]: 17%
Population Normal (%) [9]: 81%
Population Pyknosed Nuclei (%) [9]: 35%
Population Tubulin-Different-Phenotype (%) [9]: 68%
Total Cell Count [9]: 232
Population Apoptotic (%) [10]: 61%
Population Fragmented Nuclei (%) [10]: 17%
Population Healthy Nuclei (%) [10]: 65%
Population Hoechst High Intensity Objects (%) [10]: 21%
Population Membrane Permeable-Phenotype (%) [10]: 0%
Population Mitochondria Different-Phenotype (%) [10]: 84%
Population Mitotic Cells (%) [10]: 38%
Population Normal (%) [10]: 78%
Population Pyknosed Nuclei (%) [10]: 17%
Population Tubulin-Different-Phenotype (%) [10]: 59%
Total Cell Count [10]: 193
Population Apoptotic (%) [11]: 71%
Population Fragmented Nuclei (%) [11]: 16%
Population Healthy Nuclei (%) [11]: 46%
Population Hoechst High Intensity Objects (%) [11]: 57%
Population Membrane Permeable-Phenotype (%) [11]: 1%
Population Mitochondria Different-Phenotype (%) [11]: 78%
Population Mitotic Cells (%) [11]: 28%
Population Normal (%) [11]: 42%
Population Pyknosed Nuclei (%) [11]: 37%
Population Tubulin-Different-Phenotype (%) [11]: 76%
Total Cell Count [11]: 262
Population Apoptotic (%) [12]: 83%
Population Fragmented Nuclei (%) [12]: 25%
Population Hoechst High Intensity Objects (%) [12]: 56%
Population Membrane Permeable-Phenotype (%) [12]: 8%
Population Mitochondria Different-Phenotype (%) [12]: 85%
Population Mitotic Cells (%) [12]: 16%
Population Normal (%) [12]: 43%
Population Pyknosed Nuclei (%) [12]: 28%
Population Tubulin-Different-Phenotype (%) [12]: 79%
Total Cell Count [12]: 238
